Source: PubChem BioAssay (Johns Hopkins Ion Channel Center)
KCNQ1 block: human KCNQ1 channel inhibition | P51787 | CHO-K1 KCNQ1, FluxOR thallium flux fluorescence; hits give high values | B-score at 10 µM | hit rate 1.3% among 310,000 | AID 2642;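 active = compounds whose thallium flux B-score, printed positive for inhibition, exceeds three library SD while starting fluorescence stays within three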;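 note: channel opened by potassium depolarization with thallium stimulus after 20 min compound exposure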
KCNK3 block: human KCNK3 channel inhibition, primary screen | CHO-KCNK3 thallium flux, FluxOR fluorescence; hits give low values | hit rate 0.84% among 340,000 | B-score at 10 µM | AID 602410 | O14649;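 active = B-score under library mean minus 4 SD, starting fluorescence ratio at most library mean plus 5 SD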;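 note: more negative B-score means stronger inhibition of thallium flux through KCNK3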
Kir21 block: Kir2.1 (mouse) channel inhibition; P35561; HEK293-Kir2.1, FluxOR thallium flux fluorescence; hits give low values; B-score at 10 µM; hit rate 0.85% among 310,000;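 active = fluorescence ratio B-score at or below minus 3 SD of library scores, with starting-brightness B-score within 2 SD, cut at about -4.2 in these data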;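 note: channel flux triggered by added potassium and thallium sulfate stimulus; B-score of peak minus minimum fluorescence over baseline after thallium stimulus; more negative B-score means stronger Kir2.1 block with less thallium influx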
Target sequence (P35561 whole entry, looked up): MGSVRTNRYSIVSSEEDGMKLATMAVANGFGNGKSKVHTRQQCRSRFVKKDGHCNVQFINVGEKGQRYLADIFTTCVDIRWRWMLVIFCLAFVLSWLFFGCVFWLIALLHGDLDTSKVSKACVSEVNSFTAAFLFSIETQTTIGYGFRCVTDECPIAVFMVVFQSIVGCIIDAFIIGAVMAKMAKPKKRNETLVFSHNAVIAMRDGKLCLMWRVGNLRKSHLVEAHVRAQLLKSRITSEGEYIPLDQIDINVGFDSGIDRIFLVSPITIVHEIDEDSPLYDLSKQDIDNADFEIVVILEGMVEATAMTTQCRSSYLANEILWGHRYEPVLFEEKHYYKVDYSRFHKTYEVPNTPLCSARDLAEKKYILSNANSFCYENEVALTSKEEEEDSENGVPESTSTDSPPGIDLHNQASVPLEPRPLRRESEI
hERG protect: hERG (human) protection from proarrhythmic block | hit rate 0.51% among 310,000 | AID 1511 | CHO-hERG, FluxOR thallium flux, dofetilide IC70 present | Q12809 | activation (rescue from dofetilide block), less the hit threshold, % at 10 µM;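 active = activation above the mean of controls blocked by dofetilide plus 5 SD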;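 note: thallium influx through hERG after potassium depolarization seen as dye fluorescence rise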
KCNQ1 pot: potentiators or activators of human KCNQ1 potassium channel; CHO-K1 KCNQ1, thallium flux FluxOR fluorescence; hits give high values; B-score at 10 µM; AID 2648; hit rate 0.35% among 310,000;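 active = fluorescence ratio B-score, a plate-corrected score, at least three library SD, with initial intensity B-score within 5 SD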
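Test system: CHO-K1 cells stably expressing KCNQ1 / Medium: assay buffer / Also added: depolarizing K+/Tl+ stimulus, K2SO4 and Tl2SO4 each 12.5 mM in 5x stock / Incubation: 90 min dye loading and 20 min compound exposure, both at room temperature / Signal: thallium influx via FluxOR fluorescence, kinetic imaging / Evaluation: B score of baseline-normalized fluorescence ratio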
KCNK9 inh: inhibitors of human KCNK9 two-pore domain potassium channel; Q9NPC2; HEK293 KCNK9, FluxOR thallium flux fluorescence; hits give low values; B-score at 10 µM; hit rate 1.2% among 310,000; AID 488922;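 active = ratio B-score over 3 SD below the library mean, with starting fluorescence within 5 SD of its mean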;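 note: negative B-score means less thallium flux so channel inhibition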
KCNK9 block conf: confirmation of human KCNK9 potassium channel inhibitors; inhibition, % at 10 µM; hit rate 43% among 4,900; shares compounds with KCNK9 inh; HEK293 KCNK9 cells, FluxOR thallium flux fluorescence;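 active = thallium signal inhibited by more than 5 SD of the compound-free buffer control wells, on both duplicate plates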;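 note: 0% = assay buffer control wells without compound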
Kir21 sel: selectivity of KCNK9 modulators against mouse Kir2.1. shares compounds with KCNK9 inh. Kir2.1 cells, FluxOR thallium flux fluorescence. inhibition, % at 10 µM. hit rate 4% among 4,900. AID 492993;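 active = thallium signal drop more than 5 SD beyond the mean of the no-compound control wells, seen in both duplicate plates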;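 note: signal is fluorescence rise after thallium addition divided by baseline fluorescence; plate controls were assay buffer only for no effect and full block by chlorpromazine control for full effect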
KCNK9 uninduced: second counter-screen for KCNK9 modulators: effect in non-induced cells | hit rate 40% among 4,900 | non-induced KCNK9-HEK293, FluxOR thallium flux | inhibition, % at 10 µM | shares compounds with KCNK9 inh | AID 492997;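 active = thallium signal drop beyond 5 SD of the untreated control mean, on both duplicate plates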;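 note: plate controls were buffer only IC0 wells for no effect and SID17386958 at its maximal inhibitory level for full effect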
KCNK3 inh conf: confirmation of human KCNK3 two-pore domain potassium channel inhibitors. shares compounds with KCNK3 block. CHO-KCNK3 thallium flux, FluxOR fluorescence; 0% buffer, 100% carvedilol maximal block. ratio percent of control, % at 10 µM. hit rate 99% among 2,400. AID 651638;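 active = ratio percent of control, averaged over triplicates, above buffer control mean plus 5 SD, cut at about 64% in these data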;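 note: ratio is the fluorescence rise from min to max over baseline after thallium stimulus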
KCNK3 noninduced: activity in cells without induced KCNK3 expression | shares compounds with KCNK3 block | non-induced KCNK3 parental cells, FluxOR thallium flux; hits give low values | thallium flux ratio (lower = more inhibition) at 10 µM | hit rate 40% among 2,400 | AID 651747;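 active = thallium flux ratio, averaged over three wells, more than 5 SD below the buffer control mean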;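 note: host cells are CHO cells without KCNK3 induction; ratio is peak minus trough fluorescence over baseline then normalized to buffer controls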
* = called active by the depositor; i = inactive; . = no result given. Compounds with a hit are over-represented: about 3.7% of the library has one in this group of screens.

SMILES | KCNQ1 block | KCNK3 block | Kir21 block | hERG protect | KCNQ1 pot | KCNK9 inh | KCNK9 block conf | Kir21 sel | KCNK9 uninduced | KCNK3 inh conf | KCNK3 noninduced
Cc1ccccc1NS(=O)(=O)c1ccc(C(=O)NN2CCCCC2)cc1 | i | i | 0.96 | -7 | i | i | . | . | . | . | .
Cc1cc(C)c(S(=O)(=O)N2CCCCC2)c(C)c1N(C)S(=O)(=O)c1ccccc1 | i | -8.8* | 1 | -5 | i | i | i | i | i | 97* | 0.16*
CCCOc1cccc(C(=O)N/N=C/c2ccoc2)c1 | i | i | -0.04 | -8 | i | i | . | . | . | . | .
COc1ccccc1C(=O)NCCSCc1c(F)cccc1Cl | i | i | -1.3 | -11 | i | i | . | . | . | . | .
COc1ccc(Cl)cc1NC(=O)CN(C)Cc1cccs1 | i | -13* | 0.81 | -4 | i | -21* | 74%* | i | 50%* | 108* | i
OC(CNc1nc(C(F)(F)F)nc2ccccc12)c1ccccc1 (stereo not drawn) | i | -13* | 1.6 | -10 | i | -12* | 61%* | i | i | 118* | i
Cn1ccnc1SCC(=O)n1c2c(c3ccccc31)CCCC2 | i | i | 0.01 | -5 | i | i | i | i | i | . | .
CC(=O)N1CCN(C(=O)COC(=O)CNC(=O)c2ccccc2C)CC1 | i | i | -0.03 | -12 | i | i | . | . | . | . | .
CSc1nsc(SC)c1C(=O)Nc1ccc(C(C)(C)C)cc1 | i | -13* | -1.2 | -2 | i | -14* | 53%* | i | 28%* | 112* | i
COc1cccc(CN(C)Cc2nc(Cc3ccccc3Cl)no2)c1 | i | i | -0.7 | -6 | i | i | i | i | i | . | .
CCOc1ccc(C(=O)Nc2ccc(NC(=S)NC(=O)CC)cc2)cc1Cl | i | i | -1.8 | -12 | i | i | . | . | . | . | .
CCCCCOc1ccc(Br)cc1/C(C)=N/NC1=NCCN1 | i | -11* | -14* | -22 | i | -11* | 41%* | 66%* | i | 105* | 0.13*
CC1=NN(C(=O)CSCc2ccccc2)C(O)(c2ccc(Cl)cc2)C1 (stereo not drawn) | i | -13* | -2.1 | -5 | i | -13* | 62%* | i | 34%* | 98* | i
Cc1ccc(S(=O)(=O)n2nc(OC(=O)c3ccccc3C)cc2N)cc1 | i | -15* | 0.03 | -2 | i | -18* | 70%* | i | 74%* | 117* | i
C=C(C)COc1ccc(-c2ncnc(C(F)(F)F)c2-c2ccc(OC)cc2)c(O)c1 | i | -9.2* | -1.7 | -6 | i | i | i | i | i | 109* | 0.15*
CCc1ccc(NC(=O)COc2ccc(F)cc2C(=O)c2cnn(-c3ccccc3)c2)cc1 | i | i | -0.45 | -10 | i | i | i | i | i | . | .
c1ccc(COc2ncnc3c2ncn3CCCNCCN2CCOCC2)cc1 | . | i | . | . | . | . | . | . | . | . | .
CCOP(=O)(c1ccc(N(C)C)cc1)C(O)c1ccccc1F (stereo not drawn) | i | i | -0.25 | -8 | i | i | . | . | . | . | .
Cc1ccc(C(c2ccc(C)o2)c2cccc([N+](=O)[O-])c2O)o1 | i | -9.8* | -1.5 | -18 | i | -11* | 26%* | i | i | 114* | 0.15*
CC(C)c1ccc(NC(=O)C(=O)C2C(=O)Nc3ccccc32)cc1 (stereo not drawn) | i | i | -0.27 | -7 | i | i | . | . | . | . | .
COc1ccc(/C=N/NC(=O)c2ccccc2OCc2ccccc2)c(OC)c1 | 11* | -12* | 0.03 | -20 | i | -21* | 72%* | i | i | 126* | 0.14*
CC(C)OC(=O)COc1ccc(-c2ccccc2)cc1 | i | -11* | 1 | -5 | i | -9.2* | i | i | i | 97* | i
Cc1cccc(OCC(=O)NC(C)C(=O)N/N=C/c2c(OCc3ccccc3)ccc3ccccc23)c1 (stereo not drawn) | i | -9.4* | -0.21 | -11 | i | -16* | 66%* | i | 48%* | 105* | i
COc1cc(-c2csc(NC3CCCCC3)n2)cc(OC)c1OC | i | i | -0.02 | -12 | i | i | i | i | i | . | .
Cc1cnccc1CN(C)Cc1cn(C)nc1-c1ccc(Oc2ccccc2)cc1 | i | -10* | -2.3 | -21 | i | i | . | . | . | 118* | 0.15*
SMILES | KCNQ1 block | KCNK3 block | Kir21 block | hERG protect | KCNQ1 pot | KCNK9 inh | KCNK9 block conf | Kir21 sel | KCNK9 uninduced | KCNK3 inh conf | KCNK3 noninduced
Fc1ccc(N2CCN(C(c3cccs3)c3nnnn3CCc3ccccc3)CC2)cc1 (stereo not drawn) | i | -12* | 1.1 | -5 | i | -13* | 68%* | i | 32%* | 126* | 0.15*
Cc1ccc(S(=O)(=O)N2CCC(C(=O)OCc3c(C)noc3C)CC2)cc1C | i | i | -2.1 | -3 | i | i | . | . | . | . | .
COc1ccc(-c2ocnc2C(=O)NCc2nn(-c3ccccc3)nc2C)cc1 | i | i | 1.1 | -12 | i | i | i | i | i | . | .
Cc1cc([N+](=O)[O-])ccc1-c1ccc(/C=N/NC(=O)c2ccc(Br)o2)o1 | i | -9.4* | -1.4 | -1 | i | i | . | . | . | 105* | i
Cc1ccc(S(=O)(=O)N(C)c2ccc(OC(=O)COc3ccccc3)cc2)cc1 | . | i | . | . | . | . | . | . | . | . | .
COC(=O)c1cc(OC)c(OC)cc1NC(=S)N1CCN(C/C=C/c2ccccc2)CC1 | i | i | -0.56 | -11 | i | i | i | i | i | . | .
